Measured values gathered from unrelated publications.
Protocols differ between the studies behind these lines. pIC50: −log10 of the molar value.
Observed: cell growth or viability

SMILES	cell line	assay	setting	pIC50
COc1cc2c3c(n(CCCNCCO)c(=O)c2cc1OC)-c1nc2c(cc1C3=O)OCO2	KMS-27	MTS	72 h	6.85
COc1ccc(-c2cc(C(=O)Nc3ccccc3)c3cc(-c4cnc(Cl)c(C)c4)ccc3n2)cc1	MIA PaCa-2	MTT	48 h	< 4.30
Cc1sc2c(c1C)C(c1ccc(Cl)cc1)=N[C@@H](CC(=O)NCCCCCCCCNC(=O)COc1cccc3c1C(=O)N(C1CCC(=O)NC1=O)C3=O)c1nnc(C)n1-2 (stereo partly shown)	MOLT-4	ATP luminescence	–	7.64
COc1cc2c3c(n(CCCN4CCOCC4)c(=O)c2cc1OC)-c1nc2c(cc1C3=O)OCO2	KMS-27	MTS	72 h	6.28
COc1ccc(-c2cc(C(=O)Nc3ccccc3)c3cc(-c4cc(C)ccc4F)ccc3n2)cc1	MIA PaCa-2	MTT	48 h	< 4.30
[NH2][Pt]([NH2])([Cl])[Cl]	LNCaP	MTT	72 h	4.99
C=C(F)C(=O)N1CCN(c2nc(OC[C@@H]3CCCN3C)nc3c2CCN(c2cccc4cccc(Cl)c24)C3)C[C@@H]1CC#N	SW837	ATP luminescence	–	7.06
CN1CCC(NC(=O)c2ccc(-c3cc(C4CC4)c4oc5c(c4c3)CCN(C(=O)/C=C/c3ccc(N)nc3)C5)nn2)C(F)(F)C1 (stereo not shown)	MIA PaCa-2	CCK-8	72 h	5.72
C=CC(=O)N1CCN(c2nc(=O)n(-c3c(C)ccnc3C(C)C)c3nc(-c4c(O)cccc4F)c(F)cc23)[C@@H](C)C1	MIA PaCa-2	ATP luminescence	–	7.63
COc1ccc(-c2cc(C(=O)Nc3ccccc3)c3cc(-c4ccc(Cl)cc4)ccc3n2)cc1	MIA PaCa-2	MTT	48 h	< 4.30
CC1(C)CCC(c2ccc(Cl)cc2)=C(CN2CCN(c3ccc(C(=O)NS(=O)(=O)c4ccc(N[C@H](CCN5CCOCC5)CSc5ccccc5)c(S(=O)(=O)C(F)(F)F)c4)cc3)CC2)C1	human Platelet	MTS	24 h	8.19
COc1cc2c3c(n(CCCNC(C)C)c(=O)c2cc1OC)-c1nc2c(cc1C3=O)OCO2	KMS-27	MTS	72 h	6.69
COc1ccc(-c2cc(C(=O)Nc3ccccc3)c3cc(-c4cc(F)ccc4OC)ccc3n2)cc1	MIA PaCa-2	MTT	48 h	< 4.30
CCNCCCn1c2c(c3cc(OC)c(OC)cc3c1=O)C(=O)c1cc3c(nc1-2)OCO3	MOLT-4	MTS	72 h	7.89
COc1ccc(-c2cc(C(=O)Nc3ccccc3)c3cc(-c4cc(Cl)ccc4F)ccc3n2)cc1	MIA PaCa-2	MTT	48 h	< 4.30
Nc1ccc(/C=C/C(=O)N2CCc3c(oc4c(-c5ccc(F)cc5)cc(-c5ccc(C(=O)N6CCC(F)(F)CC6)nn5)cc34)C2)cn1	MIA PaCa-2	CCK-8	72 h	6.64
COc1cc2c3c(n(CCCn4ccnc4)c(=O)c2cc1OC)-c1nc2c(cc1C3=O)OCO2	KMS-27	MTS	72 h	6.62
CN1CCC(NC(=O)c2ccc(-c3cc(-c4ccsc4)c4oc5c(c4c3)CCN(C(=O)/C=C/c3ccc(N)nc3)C5)nn2)C(F)(F)C1 (stereo not shown)	MIA PaCa-2	CCK-8	72 h	6.19
COc1cc([C@@H]2c3cc4c(cc3[C@@H](O[C@@H]3O[C@@H]5CO[C@@H](C)O[C@H]5[C@H](O)[C@H]3O)[C@H]3COC(=O)[C@H]23)OCO4)cc(OC)c1O	T47D	MTT	48 h	4.10
